From PubChem
ADAM10 inh – inhibitors of human ADAM10. actives 0.62% (n = 370,000). recombinant ADAM10, EDANS/DABCYL FRET peptide cleavage, 3 h. O14672. inhibition, % at 7 µM;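 active means inhibition above a per-campaign cutoff equal to the mean of compounds falling between control-based bounds plus 3 SD, cut at about 20% in these data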;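 further: 0% = DMSO wells while the 100% control is not disclosed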
PLC-gamma1 inh – blocks human PLC-gamma1 enzyme activity. P19174. purified PLC-gamma1, fluorogenic substrate, fluorescence. inhibition, % at 12.2 µM. actives 0.84% (n = 370,000); in the data active means inhibition above about 9.5%
TbMetRS inhib – Trypanosoma brucei MetRS inhibition; purified T. brucei MetRS, ATP depletion, Kinase-Glo luminescence; inhibition, % at 11.9 µM; actives 0.4% (n = 360,000); AID 624268;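 active means inhibition above a per-plate cutoff of the control wells' mean inhibition plus 3 SD, cut at about 5.5% in these data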;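 further: 0% = DMSO wells median and 100% = median of wells with control inhibitor compound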
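Measured by: Kinase-Glo luciferase luminescence reporting remaining unconsumed ATP. Material: purified T. brucei MetRS enzyme. Doses: 11.9 µM compound single dose, 0.9% DMSO. Medium: HEPES buffer containing pyrophosphatase, BSA, spermine, DTT. Times: 15 min preincubation, 2 h reaction, all 25 °C. Reagent: methionine, ATP and bulk E. coli tRNA.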
PLCb3 inh – PLC-beta3 (human) inhibition, primary screen; actives 0.18% (n = 370,000); Purified PLC-beta3, fluorogenic substrate, fluorescence; inhibition, % at 12.2 µM; Q01970; in the data active means inhibition above about 11%;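 further: 0% = median of compound wells on plate and 100% = full blocker control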
ADAM17 inh – inhibits human ADAM17; recombinant ADAM17, EDANS/DABCYL FRET peptide cleavage; actives 0.83% (n = 370,000); inhibition, % at 6.95 µM;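 active means inhibition above the mean of compounds lying between control limits plus 3 SD, set per campaign, cut at about 8.5% in these data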;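 further: 0% = DMSO-only wells as the low control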
ADAM10 ctr – counter-screen for ADAM17 exosite inhibitors: inhibitors of human ADAM10; actives 47% (n = 2,900); shares compounds with ADAM17 inh; inhibition, % at 6.95 µM; recombinant ADAM10, EDANS/DABCYL FRET peptide cleavage, 3 h;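 active means mean inhibition over the triplicate runs exceeds the activity threshold set in the earlier primary screen, cut at about 20% in these data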;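 further: 0% = DMSO wells and 100% = marimastat wells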
ADAM17 confirm – confirmation of inhibitors of human ADAM17. shares compounds with ADAM17 inh. recombinant ADAM17, EDANS/DABCYL QFRET peptide cleavage. inhibition, % at 6.95 µM. actives 65% (n = 2,900);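 active means mean inhibition across replicates above the hit cutoff set in the primary screen, cut at about 8.5% in these data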;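 further: 0% = DMSO wells and 100% = marimastat wells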
* marks the source's active call; other numbers are inactive results; nt = no result shown. Sampled rows, rich in hits. Any-hit rate of the full collection: about 2.3%.

SMILES	ADAM10 inh	PLC-gamma1 inh	TbMetRS inhib	PLCb3 inh	ADAM17 inh	ADAM10 ctr	ADAM17 confirm
CC(O)(c1ccccc1)c1nc(/C=C/c2ccccc2)cs1 (configuration not stated)	15	2	0	-1	4	nt	nt
O=C(COC(=O)CCc1ccc(S(=O)(=O)N2CCCCC2)cc1)Nc1cccc2ccccc12	18	3	0	8	13*	26*	12*
C[C@H](CO)N1C[C@H](C)[C@@H](CN(C)S(=O)(=O)c2cccs2)Oc2ccc(NC(=O)Nc3ccc(C(F)(F)F)cc3)cc2C1=O	29*	4	0	1	8.7*	40*	23*
O=C(Oc1ccc(-c2nnco2)cc1)c1cc(S(=O)(=O)N2CCOCC2)ccc1F	-14	-1	0	0	3	nt	nt
COc1ccc(CN(C(=O)c2nsc(Cl)c2Cl)C(C(=O)NC2CCCC2)c2ccc(C)cc2)cc1 (configuration not stated)	13	2	0	4	10*	14	14*
C/C(CC(=O)Nc1ccc(Cl)cc1C(F)(F)F)=N\NC(=O)c1cccs1	5	-1	-1	-12	2	nt	nt
CCOc1cc(S(=O)(=O)n2cc(-c3ccc(F)cc3)c(N)n2)cc(OCC)c1OCC	18	3	-1	6	11*	31*	18*
NC(=O)CNCCC(c1ccccc1)c1ccccc1	11	5	-1	4	9.8*	-2	0
CCCCCC(CC(=O)NO)C(=O)NC(C(=O)N1CCCC1CO)C(C)C (configuration not stated)	nt	1	-1	3	51*	nt	64*
CCOC(=O)N1CCN(C(=O)c2[nH]c(C(F)(F)F)nc2-c2ccccc2)CC1	-7	2	0	3	1	nt	nt
CC(=O)c1ccccc1OCC(=O)Nc1cccc(S(=O)(=O)N2CCCC2)c1	-11	9	-1	-3	9.3*	10	4
Cc1c(Cl)cccc1Nc1nc(N)nc(CSc2ncccn2)n1	9	8	0	8	4	nt	nt
N#Cc1c(NC(=O)COC(=O)C2CC3C=CC2C3)oc(-c2ccccc2)c1-c1ccccc1 (configuration not stated)	16	-5	0	-16	8.9*	-14	-2
CC1(C)CC(=O)C=C(NCC(O)c2ccccc2)C1 (configuration not stated)	-3	-2	-1	-5	-5	nt	nt
OCc1cccc[n+]1CCc1ccccc1	0	0	0	-3	11*	-11	-1
O=C(c1ccc(Cl)c(Cl)c1)N1CCN(c2ccccn2)CC1	8	2	-1	-6	-1	nt	nt
COCCN1C(=O)C(CC(=O)Nc2ccccc2)SC1=Nc1ccc(OC)cc1 (configuration not stated)	6	4	1	10	2	nt	nt
O=C(c1cccc(COc2ccc(Cl)cc2Cl)c1)N1CCN(c2ccccn2)CC1	16	4	3	-3	11*	14	9.3*
CCCCC(=O)NC(c1ccccc1OC)c1ccc2cccnc2c1O (configuration not stated)	18	-9	-1	-15	9.0*	16	7
COC(=O)c1cc(NC(=O)NC2CCCCN(Cc3ccc(Cl)cc3)C2=O)cc(C(=O)OC)c1 (configuration not stated)	9	2	nt	0	3	nt	nt
O=C1Nc2ccccc2C12OCC(COc1ccc(Cl)cc1)O2 (configuration not stated)	16	-1	1	-6	11*	8	6
Nc1ncnc(N)c1NC(=O)c1ccccc1	-3	3	nt	2	1	nt	nt
O=C(NC(Nc1nc2ccc([N+](=O)[O-])cc2s1)(C(F)(F)F)C(F)(F)F)c1cccnc1	18	1	-2	2	9	nt	nt
Cc1cc(Cl)ccc1OCC(=O)OCC(=O)Nc1ccc(F)c([N+](=O)[O-])c1	17	1	2	-5	9.0*	43*	18*
O=S(=O)(Nc1ccc(O)c(Sc2nc3ccccc3s2)c1)c1ccc(F)cc1	19	1	1	2	10*	34*	23*
